Data set [1] in a line: MTT assay, cytotoxicity against normal HEK293 cells. Type of data set: cell-based, human. The settings on record: human, HEK293 cells. In outline: (§1)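 Cells grown in DMEM (4.5 g/L glucose, 10% FBS, 1% penicillin/streptomycin) at 37 °C, 5% CO₂. Seeded at 1 × 10³ cells/well and left 24 h to adhere. Test compound added at 10, 40, 80, 100 or 150 μM for 48 h (text also states MTT added 24 h post-dosing). MTT in PBS added for 3 h, formazan dissolved in DMSO for 30 min, OD read at 550 nm, % viability calculated from absorbance.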
On the technique in general: Tetrazolium assays rely on reduction of a dye to a coloured formazan, in cell work by metabolically active cells.

Data set [2] relates to human embryonic kidney HEK293 cell line. The description is as above. It counts as cell-based. The note with it: for cytotoxicity in noncancerous cells (HEK293): compared with malignant glioma U87 cells, 10-150 μM. In outline: as §1
For data set [3], the system named is U87-malignant glioma (ATCC-HTB-14). In words: MTT assay, cytotoxicity against U87-malignant glioma cells. It counts as cell-based, human. The settings on record: for viability at 10 µM / viability at 40 µM / viability at 80 µM / viability at 100 µM / viability at 150 µM: read-out: % cell viability U87; for IC50: read-out: IC50 (μM ± SEM U87). In outline:
as §1

[4] abbreviates: MTT assay, U87 malignant glioma cells, ± SEM.

Where two headings read alike, the source gives them in different places.

As a reminder, the viability is a read-out of living cells in per cent, often relative to untreated cells. In general, IC50 refers to the concentration that gives 50% inhibition.

On to `CC(C)Cc1ccc(C(C)C(=O)NN=Cc2ccc(OCC(=O)NN=Cc3ccc(O)cc3O)cc2)cc1` (stereo not shown) [5e, N′-(4-(2-(2-(2,4-Dihydroxybenzylidene)hydrazinyl)-2-oxoethoxy)benzylidene)-2-(4-isobutylphenyl)propanehydrazide], for which, in data set [1], the viability at 48 h, 10 μM was 69.4%; the viability at 48 h, 40 μM came to 69.1%; the viability at 48 h, 80 μM is 67.9%; the viability at 48 h, 100 μM was 62.1%. In data set [1], the viability at 48 h, 150 μM is 50.8%. Further, in data set [2], the “cytotoxicity in noncancerous cells (HEK293)” value is on record as “lower cytotoxicity”. Also, in data set [3] (Homo sapiens, Glioma cell), the viability at 10 µM worked out at 43.4%, the viability at 40 µM amounted to 41%, the viability at 80 µM was found to be 39.9% and the viability at 100 µM was 28.5%. Also, in data set [3] (Homo sapiens, Glioma cell), the viability at 150 µM was determined as 27.5% and the IC50 came to 5.75 ± 0.43 µM.
Take “2-(4-Isobutyl phenyl)-N′-(4-(2-oxo-2-(2-(−3,4,5-trimethoxybenzylidene)hydrazinyl)ethoxy)benzylidene)propanehydrazide [5g]”: the “% cell viability HEK293” value was determined as 86.66% in data set [2] (concentration 10 (μM)); 75.46% in data set [2] (concentration 40 (μM)); 62.21% in data set [2] (concentration 80 (μM)); 62.12% in data set [2] (concentration 100 (μM)); 56.11% in data set [2] (concentration 150 (μM)). The “% cell viability U87” value is 56.40% in data set [3] (concentration 10 (μM)); 47.40% in data set [3] (concentration 40 (μM)); 39.45% in data set [3] (concentration 80 (μM)); 33.32% in data set [3] (concentration 100 (μM)); 30.90% in data set [3] (concentration 150 (μM)). In addition, in data set [3] (setting [4]), the IC50 was found to be 39.94 ± 0.16 µM.
Turning to `COc1ccc(C=NNC(=O)COc2ccc(C=NNC(=O)C(C)c3ccc(CC(C)C)cc3)cc2)c(OC)c1` (stereo not shown) [5f, N′-(4-(2-(2-(2,4-Dimethoxybenzylidene)hydrazinyl)-2-oxoethoxy)benzylidene)-2-(4-isobutylphenyl)propanehydrazide], in data set [1], the viability at 48 h, 10 μM amounted to 103%; the viability at 48 h, 40 μM stood at 79.2%; the viability at 48 h, 80 μM was determined as 71.9%; the viability at 48 h, 100 μM worked out at 69.9%. Also, in data set [1], the viability at 48 h, 150 μM worked out at 63.5%. Moreover, the “cytotoxicity in noncancerous cells (HEK293)” value in data set [2] was “lower cytotoxicity”. Further, in data set [3] (Homo sapiens, Glioma cell), the viability at 10 µM was found to be 54.1%, the viability at 40 µM came to 44.2%, the viability at 80 µM was 38.7% and the viability at 100 µM was 29%. Also, in data set [3] (Homo sapiens, Glioma cell), the viability at 150 µM is 21.6% and the IC50 amounted to 24.2 ± 0.46 µM.
`COc1ccc(C=NNC(=O)COc2ccc(C=NNC(=O)C(C)c3ccc(CC(C)C)cc3)cc2)c(O)c1` (stereo not shown) [5m, N′-(4-(2-(2-(2-Hydroxy-4-methoxybenzylidene)hydrazinyl)-2-oxoethoxy)benzylidene)-2-(4-isobutylphenyl)propanehydrazide]: in data set [1], the viability at 48 h, 10 μM is 26.2%; the viability at 48 h, 40 μM was 26.1%; the viability at 48 h, 80 μM turned out to be 24.2%; the viability at 48 h, 100 μM came out at 21.9%. The viability at 48 h, 150 μM in data set [1] was determined as 18.6%. Further, in data set [3] (Homo sapiens, Glioma cell), the viability at 10 µM stood at 142%, the viability at 40 µM turned out to be 138%, the viability at 80 µM came out at 34.5% and the viability at 100 µM came to 134%. Besides, in data set [3] (Homo sapiens, Glioma cell), the viability at 150 µM was 128% and the IC50 is 150.5 ± 0.2 µM.
`CCN(CC)c1ccc(C=NNC(=O)COc2ccc(C=NNC(=O)C(C)c3ccc(CC(C)C)cc3)cc2)cc1` (stereo not shown) [5o, N′-(4-(2-(2-(4-(Diethylamino)benzylidene)hydrazinyl)-2-oxoethoxy)benzylidene)-2-(4-isobutylphenyl)propanehydrazide]: in data set [1], the viability at 48 h, 10 μM was 49%; the viability at 48 h, 40 μM worked out at 42.9%; the viability at 48 h, 80 μM stood at 37.7%; the viability at 48 h, 100 μM came to 35.8%. For the same compound, in data set [1], the viability at 48 h, 150 μM is 35.2%. Also, in data set [3] (Homo sapiens, Glioma cell), the viability at 10 µM came out at 146%, the viability at 40 µM was 122%, the viability at 80 µM is 121% and the viability at 100 µM came to 119%. Besides, in data set [3] (Homo sapiens, Glioma cell), the viability at 150 µM is 107% and the IC50 turned out to be 119.7 ± 0.25 µM.
As to `CC(C)Cc1ccc(C(C)C(=O)NN=Cc2ccc(OCC(=O)NN)cc2)cc1` (stereo not shown) [compound 4, N′-(4-(2-Hydrazinyl-2-oxoethoxy)benzylidene)-2-(4-isobutylphenyl)propanehydrazide], in data set [1], the viability at 48 h, 10 μM came to 29.1%; the viability at 48 h, 40 μM was determined as 28.6%; the viability at 48 h, 80 μM is 28.2%; the viability at 48 h, 100 μM came out at 26.3%. The viability at 48 h, 150 μM in data set [1] was 9.96%. Besides, in data set [3] (Homo sapiens, Glioma cell), the viability at 10 µM was determined as 72.5%, the viability at 40 µM amounted to 47.9%, the viability at 80 µM came to 41.6% and the viability at 100 µM turned out to be 41.3%. Further, in data set [3] (Homo sapiens, Glioma cell), the viability at 150 µM stood at 33.7% and the IC50 amounted to 59.9 ± 0.08 µM.
Turning to “2-(4-Isobutyl phenyl)-N′-(4-(2-(2-(4-isopropylbenzylidene)hydrazinyl)-2-oxoethoxy)benzylidene)propanehydrazide [5s]”, the “% cell viability HEK293” value in data set [2] (concentration 10 (μM)) is on record as 58.72%; in data set [2] (concentration 40 (μM)), 58.38%; in data set [2] (concentration 80 (μM)), 51.45%; in data set [2] (concentration 100 (μM)), 49.00%; in data set [2] (concentration 150 (μM)) it was 39.29%. Also, the “% cell viability U87” value was determined as 145.03% in data set [3] (concentration 10 (μM)); 93.13% in data set [3] (concentration 40 (μM)); 92.16% in data set [3] (concentration 80 (μM)); 78.36% in data set [3] (concentration 100 (μM)); 69.18% in data set [3] (concentration 150 (μM)). In data set [3] (setting [4]), the IC50 came out at 43.73 ± 0.11 µM.

The record behind these values is PMC10764114 (ACS Omega, 2023).
